Results taken from ChEMBL document CHEMBL2176952, “Anticancer activity and cellular repression of c-MYC by the G-quadruplex-stabilizing 11-piperazinylquindoline is not dependent on direct targeting of the G-quadruplex in the c-MYC promoter” (J Med Chem, 2012).
The source made the active and inactive calls. The rule behind the calls is not given here.

Legend:
[1] = tested on: Nucleic Acid; test: Thermal stability of c-MYC G-quadruplex DNA assessed as change in melting temperature at DNA:compound ratio 1:1 by spectropolarimeter analysis; type: nucleic-acid assay
Procedure, shortened: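 c-MYC G-quadruplex at 5 μM in 50 mM Tris-HCl pH 7.4, held 10 min at 25 °C, heated 10 min at 95 °C and air-cooled over ~30 min. Compound then added at 1 equivalent. Melting followed by CD spectropolarimetry; ΔTm = Tm with compound minus Tm of control.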

[2] = tested on: HCT-116; test: Cytotoxicity against human HCT116 cells after 96 hrs by MTS assay; type: functional, cell-based; settings: HCT-116, 96 h
Procedure, shortened: (§1)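 MTS viability after 96 h exposure. HCT-116 grown in DMEM, Raji in RPMI-1640, each with 10% FBS and penicillin/streptomycin at 37 °C, 5% CO2, kept in exponential growth. Compound spanned a 5–6 log range in 0.5 log steps. IC50 from non-linear regression; biological triplicates.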

[3] = tested on: Raji; test: Cytotoxicity against human Raji cells after 96 hrs by MTS assay; type: functional, cell-based; procedure, shortened: as §1
[4] = tested on: Nucleic Acid; test: Binding affinity to HIF1alpha G-quadruplex DNA at 2 uM after 48 hrs by competition dialysis method; type: nucleic-acid assay
Procedure, shortened: (§2)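 DNA at 75 μM in 50 mM Tris-HCl with 25 mM KCl. Duplexes annealed by heating to 95 °C then slow cooling at 1 °C/min. G-quadruplexes formed by 95 °C for 10 min with rapid air cooling, topology checked by CD. Dialysed 48 h in a cold room against BPES with 25 mM KCl and 2 μM compound. Bound compound measured by UV absorbance against a standard curve, expressed per binding site. Run in duplicate.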

[5] = tested on: Nucleic Acid; test: Binding affinity to hTERT G-quadruplex DNA at 2 uM after 48 hrs by competition dialysis method; type: nucleic-acid assay; procedure, shortened: as §2
[6] = tested on: Nucleic Acid; test: Binding affinity to PDGFRbeta G-quadruplex DNA at 2 uM after 48 hrs by competition dialysis method; type: nucleic-acid assay; procedure, shortened: as §2
[7] = tested on: Nucleic Acid; test: Binding affinity to dGdC DNA at 2 uM after 48 hrs by competition dialysis method; type: nucleic-acid assay; procedure, shortened: as §2
[8] = tested on: Nucleic Acid; test: Binding affinity to dAdT DNA at 2 uM after 48 hrs by competition dialysis method; type: nucleic-acid assay; procedure, shortened: as §2
[9] = tested on: Nucleic Acid; test: Binding affinity to c-MYC G-quadruplex DNA in human HCT116 cells assessed as decrease in c-MYC mRNA expression at 31 uM at 6 hrs by RT-PCR analysis; type: cell-based; settings: HCT-116
[10] = tested on: Nucleic Acid; test: Binding affinity to c-MYC G-quadruplex DNA in human HCT116 cells assessed as decrease in c-MYC mRNA expression at 31 uM at 48 hrs by RT-PCR analysis; type: cell-based; settings: HCT-116
[11] = tested on: Nucleic Acid; test: Binding affinity to HIF1alpha G-quadruplex DNA in human HCT116 cells assessed as change in HIF1alpha mRNA expression at 23 uM up to 48 hrs by RT-PCR analysis; type: cell-based; settings: HCT-116
[12] = tested on: Nucleic Acid; test: Binding affinity to HIF1alpha G-quadruplex DNA in human HCT116 cells assessed as change in HIF1alpha mRNA expression at 31 uM up to 48 hrs by RT-PCR analysis; type: cell-based; settings: HCT-116
[13] = tested on: Nucleic Acid; test: Binding affinity to hTERT G-quadruplex DNA in human HCT116 cells assessed as downregulation of hTERT mRNA expression at 31 uM at 6 hrs by RT-PCR analysis; type: cell-based; settings: HCT-116
[14] = tested on: Nucleic Acid; test: Binding affinity to hTERT G-quadruplex DNA in human HCT116 cells assessed as downregulation of hTERT mRNA expression at 31 uM at 24 hrs by RT-PCR analysis; type: cell-based; settings: HCT-116
[15] = tested on: Nucleic Acid; test: Binding affinity to hTERT G-quadruplex DNA in human HCT116 cells assessed as downregulation of hTERT mRNA expression at 31 uM at 48 hrs by RT-PCR analysis; type: cell-based; settings: HCT-116
[16] = tested on: Nucleic Acid; test: Binding affinity to PDGFRbeta G-quadruplex DNA in human HCT116 cells assessed as downregulation of PDGFRbeta mRNA expression at 31 uM at 6 hrs by RT-PCR analysis; type: cell-based; settings: HCT-116
[17] = tested on: Nucleic Acid; test: Binding affinity to PDGFRbeta G-quadruplex DNA in human HCT116 cells assessed as downregulation of PDGFRbeta mRNA expression at 31 uM at 24 hrs by RT-PCR analysis; type: cell-based; settings: HCT-116
[18] = tested on: Nucleic Acid; test: Binding affinity to PDGFRbeta G-quadruplex DNA in human HCT116 cells assessed as downregulation of PDGFRbeta mRNA expression at 31 uM at 48 hrs by RT-PCR analysis; type: cell-based; settings: HCT-116
[19] = tested on: HCT-116; test: Increase in VEGFA G-quadruplex DNA expression in human HCT116 cells by qPCR analysis; type: functional, cell-based
[20] = tested on: Nucleic Acid; test: Decrease of c-MYC G-quadruplex DNA-mediated c-MYC expression in exon1 in human CA46 cells at 2.8 uM at 24 hrs by exon-specific assay; type: cell-based
[21] = tested on: Nucleic Acid; test: Decrease of c-MYC G-quadruplex DNA-mediated c-MYC expression in exon1 in human CA46 cells at 2.8 uM at 48 hrs by exon-specific assay; type: cell-based
[22] = tested on: Nucleic Acid; test: Decrease of c-MYC G-quadruplex DNA-mediated c-MYC expression in exon1 in human CA46 cells at 2.8 uM at 6 hrs by exon-specific assay; type: cell-based
[23] = tested on: HCT-116; test: Cytotoxicity against human HCT116 cells after 24 hrs by MTS assay; type: functional, cell-based; settings: HCT-116, 24 h
[24] = tested on: CA46; test: Cytotoxicity against human CA46 cells after 24 hrs by MTS assay; type: functional, cell-based; settings: CA46, 24 h
[25] = tested on: Nucleic Acid; test: Binding affinity to c-MYC G-quadruplex DNA at 2 uM after 48 hrs by competition dialysis method; type: nucleic-acid assay; procedure, shortened: as §2
[26] = tested on: Nucleic Acid; test: Binding affinity to c-MYC G-quadruplex DNA in human HCT116 cells assessed as decrease in c-MYC mRNA expression at 23 uM from 6 to 48 hrs by RT-PCR analysis; type: cell-based; settings: HCT-116
[27] = tested on: Nucleic Acid; test: Binding affinity to hTERT G-quadruplex DNA in human HCT116 cells assessed as downregulation of hTERT mRNA expression at 23 uM by RT-PCR analysis; type: cell-based; settings: HCT-116, TDE = time-dependent effect
[28] = tested on: Nucleic Acid; test: Binding affinity to PDGFRbeta G-quadruplex DNA in human HCT116 cells assessed as change in PDGFRbeta mRNA expression at 23 uM up to 48 hrs by RT-PCR analysis; type: cell-based; settings: HCT-116
[29] = tested on: Nucleic Acid; test: Binding affinity to VEGFA G-quadruplex DNA in human HCT116 cells assessed as change in VEGFA mRNA expression at 23 uM up to 48 hrs by RT-PCR analysis; type: cell-based; settings: HCT-116
[30] = tested on: Nucleic Acid; test: Decrease of c-MYC G-quadruplex DNA-mediated c-MYC expression in exon1 in human CA46 cells at 19.4 uM at 24 hrs by exon-specific assay; type: cell-based
[31] = tested on: Nucleic Acid; test: Decrease of c-MYC G-quadruplex DNA-mediated c-MYC expression in exon1 in human CA46 cells at 19.4 uM at 48 hrs by exon-specific assay; type: cell-based
[32] = tested on: Nucleic Acid; test: Decrease of c-MYC G-quadruplex DNA-mediated c-MYC expression in exon1 in human CA46 cells at 19.4 uM at 6 hrs by exon-specific assay; type: cell-based

SMILES: c1ccc2c(N3CCNCC3)c3[nH]c4ccccc4c3nc2c1
- ΔTm [1]: 6.7 °C
- IC50 [2]: 4.3 µM
- IC50 [3]: 33.9 µM

SMILES: CCN(CC)CCN1CCN(c2c3ccccc3nc3c2[nH]c2ccccc23)CC1
- ΔTm [1]: 10.3 °C
- IC50 [2]: 3.4 µM
- IC50 [3]: 26 µM

SMILES: CN(C)CCCn1c2ccccc2c2nc3ccccc3c(N3CCN(CCN(C)C)CC3)c21
- ΔTm [1]: 16.5 °C
- IC50 [2]: 3.4 µM
- IC50 [3]: 3.1 µM
- Activity [4]: Active
- Activity [5]: Active
- Activity [6]: Active
- Activity [7]: Active
- Activity [8]: Active
- Activity [9]: Active
- Activity [10]: inactive
- Activity [11]: inactive
- Activity [12]: inactive
- Activity [13]: Active
- Activity [14]: Active
- Activity [15]: inactive
- Activity [16]: Active
- Activity [17]: Active
- Activity [18]: inactive
- Activity [19]: Active
- Activity [20]: inactive
- Activity [21]: inactive
- Activity [22]: inactive
- IC50 [23]: 31 µM
- IC50 [24]: 2.8 µM

SMILES: c1ccc2c(-c3ccc(CCN4CCOCC4)cc3)c3[nH]c4ccccc4c3nc2c1
- ΔTm [1]: 1.9 °C
- IC50 [2]: > 100 µM
- IC50 [3]: > 100 µM

SMILES: OCCCN1CCN(c2c3ccccc3nc3c2[nH]c2ccccc23)CC1
- ΔTm [1]: 1.3 °C
- IC50 [2]: 2.4 µM
- IC50 [3]: > 100 µM

SMILES: c1ccc2c(N3CCN(CCN4CCOCC4)CC3)c3[nH]c4ccccc4c3nc2c1
- ΔTm [1]: 5.9 °C
- IC50 [2]: 9.1 µM
- IC50 [3]: 52.9 µM

SMILES: CN1CCN(c2c3ccccc3nc3c2[nH]c2ccccc23)CC1
- ΔTm [1]: 3 °C
- IC50 [2]: 3.5 µM
- IC50 [3]: 5.44 µM

SMILES: c1ccc2c(N3CCN(CCN4CCCCC4)CC3)c3[nH]c4ccccc4c3nc2c1
- ΔTm [1]: 8.8 °C
- IC50 [2]: 0.5 µM
- IC50 [3]: 56.1 µM

SMILES: CN(C)CCN1CCN(c2c3ccccc3nc3c2[nH]c2ccccc23)CC1
- ΔTm [1]: 6.7 °C
- IC50 [2]: 0.97 µM
- IC50 [3]: 2.33 µM
- Activity [25]: Active
- Activity [7]: Active
- Activity [8]: Active
- Activity [26]: Active
- Activity [11]: inactive
- Activity [12]: inactive
- Activity [27]: tde
- Activity [28]: Active
- Activity [29]: Active
- Activity [30]: inactive
- Activity [31]: inactive
- Activity [32]: inactive
- IC50 [23]: 23 µM
- IC50 [24]: 19.4 µM

SMILES: CN(C)CCCN1CCN(c2c3ccccc3nc3c2[nH]c2ccccc23)CC1
- ΔTm [1]: 11.4 °C
- IC50 [2]: 0.9 µM
- IC50 [3]: 11.8 µM

SMILES: CN(C)CCN1CCN(c2c3cc(-c4ccc(F)c(F)c4)ccc3nc3c2[nH]c2ccccc23)CC1
- ΔTm [1]: 6.5 °C
- IC50 [2]: 3.7 µM
- IC50 [3]: 5.8 µM

SMILES: CN(C)CCCn1c2ccccc2c2nc3ccccc3c(N3CCN(C)CC3)c21
- ΔTm [1]: 2.8 °C
- IC50 [2]: 2.98 µM
- IC50 [3]: 7.03 µM

SMILES: CN(C)CCN1CCN(c2c3cc(-c4ccc(CCN5CCOCC5)cc4)ccc3nc3c2[nH]c2ccccc23)CC1
- ΔTm [1]: 13.1 °C
- IC50 [2]: 3.8 µM
- IC50 [3]: 10.8 µM

SMILES: COCCCN1CCN(c2c3ccccc3nc3c2[nH]c2ccccc23)CC1
- ΔTm [1]: 6.3 °C
- IC50 [2]: 6.3 µM
- IC50 [3]: 21.3 µM

SMILES: CN(C)CCN1CCN(c2c3cc(-c4ccncc4)ccc3nc3c2[nH]c2ccccc23)CC1
- ΔTm [1]: 8.6 °C
- IC50 [2]: 20.9 µM
- IC50 [3]: 45 µM

SMILES: CCN(CC)CCNc1c2ccccc2nc2c1[nH]c1ccccc12
- ΔTm [1]: 5.2 °C
- IC50 [2]: 0.11 µM
- IC50 [3]: 0.7 µM
- IC50 [24]: 10 µM
